# Results from PMC3580954 (Biopolymers, 2013).
# Residue numbers refer to the chain shown, from its start. Residues, ends and D or L forms follow the SMILES beside them.
# Tests used:
# Assay type in all cases: cell-based
# Conditions in all cases: SD
# [1] = molecular target: T1, W^2.71A PrRP receptor (Homo sapiens, UniProt P49683, W127A); assay: IP accumulation assay, W^2.71A receptor mutant
# T1 sequence (P49683 1-370 W127A): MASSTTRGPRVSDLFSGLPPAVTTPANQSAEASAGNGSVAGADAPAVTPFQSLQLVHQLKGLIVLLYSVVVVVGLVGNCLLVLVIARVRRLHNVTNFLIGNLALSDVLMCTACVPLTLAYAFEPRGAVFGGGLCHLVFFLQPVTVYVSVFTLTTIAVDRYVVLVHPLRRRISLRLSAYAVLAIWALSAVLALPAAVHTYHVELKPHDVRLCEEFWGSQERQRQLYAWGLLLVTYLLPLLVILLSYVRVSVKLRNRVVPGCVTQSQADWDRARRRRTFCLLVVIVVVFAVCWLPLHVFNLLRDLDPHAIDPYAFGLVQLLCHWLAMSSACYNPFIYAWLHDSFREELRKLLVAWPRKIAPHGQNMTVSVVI
# Procedure, shortened: (§1)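 COS-7 cells were transiently transfected with 0.4 µg plasmid of human PrRP receptor or its site-directed mutant, C-terminally fused to EYFP. One day after transfection and 16 h before stimulation, cells were labelled with 2 µCi/mL [³H]myo-inositol. They were then stimulated with increasing peptide concentrations for 1 h at 37°C in DMEM with 10 mM LiCl, and lysed in 0.1 M NaOH. IP was separated by anion exchange and counted by scintillation. EC50 came from concentration-response curves; runs were in duplicate, repeated ≥2 times.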
# [2] = molecular target: T2, Y^2.64A PrRP receptor (Homo sapiens, UniProt P49683, Y120A); assay: IP accumulation assay, Y^2.64A receptor mutant
# T2 sequence (P49683 1-370 Y120A): T1 sequence (P49683 1-370 W127A) with Y120A, A127W
# Procedure, shortened: as §1
# [3] = molecular target: T3, wt hPrRP receptor (Homo sapiens, UniProt P49683); assay: Signal transduction
# T3 sequence (P49683 1-370): T1 sequence (P49683 1-370 W127A) with A127W
# Procedure, shortened: as §1
# [4] = molecular target: T4, R^2.69A PrRP receptor (Homo sapiens, UniProt P49683, R125A); assay: IP accumulation assay, R^2.69A receptor mutant
# T4 sequence (P49683 1-370 R125A): T1 sequence (P49683 1-370 W127A) with R125A, A127W
# [5] = molecular target: T5, F^2.66A PrRP receptor (Homo sapiens, UniProt P49683, F122A); assay: IP accumulation assay, F^2.66A receptor mutant
# T5 sequence (P49683 1-370 F122A): T1 sequence (P49683 1-370 W127A) with F122A, A127W
# [6] = molecular target: T6, F^2.73A PrRP receptor (Homo sapiens, UniProt P49683, F129A); assay: IP accumulation assay, F^2.73A receptor mutant
# T6 sequence (P49683 1-370 F129A): T1 sequence (P49683 1-370 W127A) with A127W, F129A
# [7] = molecular target: T7, E^2.67A PrRP receptor (Homo sapiens, UniProt P49683, E123A); assay: IP accumulation assay, E^2.67A receptor mutant
# T7 sequence (P49683 1-370 E123A): T1 sequence (P49683 1-370 W127A) with E123A, A127W
smiles,measurement,setting,value
CC[C@H](C)[C@H](NC(=O)CNC(=O)[C@H](CCCNC(=N)N)NC(=O)[C@H](CO)NC(=O)[C@H](C)NC(=O)[C@H](Cc1ccc(O)cc1)NC(=O)[C@H](Cc1c[nH]c2ccccc12)NC(=O)[C@H](C)NC(=O)[C@@H]1CCCN1C(=O)[C@H](CC(N)=O)NC(=O)[C@@H](NC(=O)[C@H](CC(=O)O)NC(=O)[C@@H]1CCCN1C(=O)[C@@H](N)[C@@H](C)O)[C@@H](C)CC)C(=O)N[C@@H](CCCNC(=N)N)C(=O)N1CCC[C@H]1C(=O)N[C@H](C(=O)NCC(=O)N[C@@H](CCCNC(=N)N)C(=O)N[C@@H](Cc1ccccc1)C(N)=O)C(C)C [PrRP20] (H-TPDINPAWYASRGIRPVGRF-NH2),EC50,[1],593 ± 78 nM
same,EC50,[2],50 ± 7.5 nM
same,EC50,[3],2.2 ± 0.3 nM
same,EC50,[4],4.2 ± 2.5 nM
same,EC50,[5],6.2 ± 3.3 nM
same,EC50,[6],4.4 ± 2 nM
same,EC50,[7],7.2 ± 3.4 nM
